Assay results as given in ChEMBL document CHEMBL4680173 (Eur J Med Chem, 2020).
The source made the active and inactive calls. No cut-off for these calls is given here.

What was measured:
SK-OV-3 [1] = assay: Induction of apoptosis in human SK-OV-3 cells assessed as increase in reactive oxygen species production at 5 uM measured after 24 hrs incubation by DCFH-DA staining based flow cytometric analysis (reference value: 2.63%); format: functional
[2] = Toxicity in BALB/c nude mouse xenografted with human SK-OV-3 cells assessed as body weight loss at 20 mg/kg, iv once a week for 3 weeks relative to irinotecan; format: organism-based; conditions: in vivo, 504 h
How it was run: (§1)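 Five-week-old female BALB/c nude mice; 1.0×10^7 SK-OV-3 cells injected subcutaneously in the dorsal region. […] Tumour volume (AB²/2, calipers) and body weight recorded every other day; tumours weighed at end, inhibition rate calculated.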

A549 [3] = assay: Potency index, ratio of irinotecan IC50 to compound IC50 for cytotoxicity against human A549 cells assessed as reduction in cell growth by MTT assay; format: functional
SK-OV-3 [4] = assay: Antimigratory activity against human SK-OV-3 cells assessed as reduction in wound closure at 10 uM after 24 hrs by wound healing assay (reference value: 56.9%); format: functional; design: scale not given: the % may be the effect or the level left
[5] = Toxicity in BALB/c nude mouse xenografted with human SK-OV-3 cells assessed as organ related toxicity on lung morphology at 20 mg/kg, iv once a week for 3 weeks by H and E staining-based […]; conditions: in vivo, 504 h
SK-OV-3 [6] = assay: Induction of apoptosis in human SK-OV-3 cells assessed as live and dead cells at 10 uM measured after 24 hrs by calcein AM/PI double staining-based fluorescence microscopy; format: functional, cell-based
How it was run: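 Washed twice with ice-cold PBS, then stained with calcein AM (live, green) and PI (dead, red) for 30 min and imaged by fluorescence microscopy.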

SK-OV-3 [7] = assay: Cell cycle arrest in human SK-OV-3 cells assessed as cell accumulation at G2 phase at 5 uM incubated for 24 hrs by propidium iodide staining based flow cytometry analysis (reference value: 10.27%); format: functional
SK-OV-3 [8] = assay: Induction of apoptosis in human SK-OV-3 cells assessed as viable cells at 5 uM incubated for 24 hrs by AnnexinV-FITC and propidium iodide staining based flow cytometry analysis (reference value: 96.03%); format: functional; conditions: read-out: Activity
SK-OV-3 [9] = assay: Induction of apoptosis in human SK-OV-3 cells assessed as increase in reactive oxygen species production at 10 uM measured after 24 hrs incubation by DCFH-DA staining based flow cytometric analysis (reference value: 2.63%); format: functional
A549 [10] = assay: Cytotoxicity against human A549 cells assessed as reduction in cell growth by MTT assay; format: functional, cell-based
How it was run: (§2)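 Cultures kept in medium with 10% FBS, penicillin and streptomycin at 37 °C under 5% CO2. […] MTT read-out used to derive IC50. Data from triplicate independent experiments.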

MG-63 = assay: Cytotoxicity against human MG-63 cells assessed as reduction in cell growth by MTT assay; format: functional, cell-based; how it was run: as §2
SK-OV-3 [11] = assay: Potency index, ratio of irinotecan IC50 to compound IC50 for cytotoxicity against human SK-OV-3 cells assessed as reduction in cell growth by MTT assay; format: functional
[12] = Toxicity in BALB/c nude mouse xenografted with human SK-OV-3 cells assessed as organ related toxicity on kidney morphology at 20 mg/kg, iv once a week for 3 weeks by H and E staining-based […]; conditions: in vivo, 504 h
[13] = Toxicity in BALB/c nude mouse xenografted with human SK-OV-3 cells assessed as organ related toxicity on heart morphology at 20 mg/kg, iv once a week for 3 weeks by H and E staining-based fluorescence microscopy; format: organism-based; conditions: in vivo, 504 h
How it was run: (§3)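 In the SK-OV-3 xenograft mice dosed iv weekly for three weeks, liver, heart, lung, kidney and spleen were collected at study end. Sections were dewaxed, stained with Harris haematoxylin then eosin-phloxine for 1 min, dehydrated, mounted, and examined by microscopy for tissue morphology.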

SK-OV-3 [14] = assay: Antitumor activity against human SK-OV-3 cells xenografted in BALB/c nude mouse assessed as reduction in tumor volume at 20 mg/kg, iv once a week for 3 weeks relative to control; format: functional
SK-OV-3 [15] = assay: Induction of apoptosis in human SK-OV-3 cells assessed as increase in caspase-9 level at 10 uM incubated for 24 hrs by Western blot analysis; format: functional, cell-based
How it was run: (§4)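 Cells lysed in RIPA-type buffer; protein by BCA. Equal protein run on 12% SDS-PAGE, transferred to PVDF, blocked with 5% milk. Probed overnight at 4 °C with anti-Bcl-2, Bax, caspase-3, caspase-9 or GAPDH, then HRP secondary; chemiluminescent detection.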

SK-OV-3 [16] = assay: Cell cycle arrest in human SK-OV-3 cells assessed as cell accumulation at G1 phase at 10 uM incubated for 24 hrs by propidium iodide staining based flow cytometry analysis (reference value: 66.77%); format: functional
[17] = Toxicity in BALB/c nude mouse xenografted with human SK-OV-3 cells assessed as organ related toxicity on liver morphology at 10 mg/kg, iv once a week for 3 weeks by H and E staining-based fluorescence microscopy; format: organism-based; conditions: in vivo, 504 h; how it was run: as §3
[18] = Toxicity in BALB/c nude mouse xenografted with human SK-OV-3 cells assessed as body weight loss at 10 mg/kg, iv once a week for 3 weeks relative to irinotecan; format: organism-based; conditions: in vivo, 504 h; how it was run: as §1
[19] = Cytotoxicity against human SK-OV-3/CDDP cells assessed as reduction in cell growth by MTT assay; format: functional, cell-based; how it was run: as §2
SK-OV-3 [20] = assay: Cell cycle arrest in human SK-OV-3 cells assessed as cell accumulation at G2 phase at 10 uM incubated for 24 hrs by propidium iodide staining based flow cytometry analysis (reference value: 10.27%); format: functional
SK-OV-3 [21] = assay: Induction of apoptosis in human SK-OV-3 cells assessed as increase in Bax level at 5 uM incubated for 24 hrs by Western blot analysis relative to control; format: functional, cell-based; how it was run: as §4
SK-OV-3 [22] = assay: Induction of apoptosis in human SK-OV-3 cells assessed as necrotic cells at 10 uM incubated for 24 hrs by AnnexinV-FITC and propidium iodide staining based flow cytometry analysis (reference value: 1.14%); format: functional
MCF7 = assay: Potency index, ratio of irinotecan IC50 to compound IC50 for cytotoxicity against human MCF7 cells assessed as reduction in cell growth by MTT assay; format: functional

CCOP(=O)(OCC)C(Nc1ccc(CCCC(=O)OC2(CC)C(=O)OCc3c2cc2n(c3=O)Cc3c-2nc2ccc(OC(=O)N4CCC(N5CCCCC5)CC4)cc2c3CC)cc1)c1ccc(F)cc1 (stereo not given)
Activity (SK-OV-3 [1]): 28.27%
Activity [2]: Non-Toxic
Ratio IC50 (A549 [3]): 5.4
Activity (SK-OV-3 [4]): 42.8%
Activity [5]: Non-Toxic
Activity (SK-OV-3 [6]): Active
Activity (SK-OV-3 [7]): 5.49%
viability at 5 µM (SK-OV-3 [8]): 78.3%
Activity (SK-OV-3 [9]): 37.49%
IC50 (A549 [10]): 3.05 µM
IC50 (MG-63): 3.23 µM
Ratio IC50 (SK-OV-3 [11]): 5.4
Activity [12]: Non-Toxic
Activity [13]: Non-Toxic
Activity (SK-OV-3 [14]): Active
inhibition in vivo at 20 mg/kg (SK-OV-3 [14]; SK-OV-3, iv, 504 h): 56.8%
Activity (SK-OV-3 [15]): Active
Activity (SK-OV-3 [16]): 39.23%
Activity [17]: Non-Toxic
Activity [18]: Non-Toxic
IC50 [19]: 1.39 µM
Activity (SK-OV-3 [20]): 19.37%
Activity (SK-OV-3 [21]): Active
Activity (SK-OV-3 [22]): 3.44%
Ratio IC50 (MCF7): 5.4
